The text below walks through data of ChEMBL document CHEMBL1131182, “Anti-AIDS agents. 34. Synthesis and structure-activity relationships of betulin derivatives as anti-HIV agents” (J Med Chem, 1998).

pEC50, pIC50: −log10 of the molar value.

For data set [1], the system named is H9. Briefly: Anti-HIV activity against acutely infected H9 lymphocytes. Activity expressed as concentration of compound able to suppress HIV replication by 50%. Type of data set: functional, cell-based. To be noted: Homo sapiens. The method in brief: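 H9 cells (RPMI 1640, 10% FCS, L-glutamine, 37 °C, 5% CO2, log phase) infected 1 h with HIV-1 IIIB at MOI 0.1-0.01, washed and plated at 4 × 10^5 cells/mL with DMSO-dissolved samples (screen 100, 20, 4, 0.8 µg/mL final, further dilutions for actives). After 4 days, supernatant p24 was measured by antigen-capture ELISA against a standard curve. EC50 is 50% suppression of replication; at least two experiments averaged.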

Data set [2] is described as follows: Therapeutic Index is the […] of the IC50 to that of EC50. Type of data set: cell-based. To be noted: human, H9 cells; read-out: TI.
Data set [3] concerns H9. Briefly: Anti-HIV activity against acutely infected H9 lymphocytes. Activity expressed as concentration of compound toxic to 50% of mock-infected H9 cells. The class given is functional, cell-based. The note with it: Homo sapiens. In a few lines:
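Uninfected H9 cells were exposed to DMSO-dissolved samples (screen 100, 20, 4, 0.8 µg/mL final) for 4 days at 37 °C, 5% CO2. Remaining cells were counted with a counter against medium-only controls. IC50 is the concentration toxic to 50% of mock-infected cells; at least two experiments averaged.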

Regarding `C=C(C)[C@@H]1CC[C@]2(COC(=O)CC3(CC(=O)O)CCCC3)CC[C@]3(C)[C@H](CC[C@@H]4[C@@]5(C)CC[C@H](O)C(C)(C)[C@@H]5CC[C@]43C)[C@@H]12`, the pEC50 in the data set on H9 [1] is 5.68. For the same compound, the selectivity ratio in data set [2] came to 6.1. The same compound showed a pIC50 in the data set on H9 [3] of 4.88.

`CC(C)[C@@H]1CC[C@]2(COC(=O)CCCC(=O)O)CC[C@]3(C)[C@H](CC[C@@H]4[C@@]5(C)CC[C@H](OC(=O)CCCC(=O)O)C(C)(C)[C@@H]5CC[C@]43C)[C@@H]12` showed a pEC50 in the data set on H9 [1] of 5.80. Besides, the selectivity ratio in data set [2] worked out at 17. This compound also showed a pIC50 in the data set with H9 [3] of 4.58.

In the case of `C=C(C)[C@@H]1CC[C@]2(COC(=O)CCC(=O)O)CC[C@]3(C)[C@H](CC[C@@H]4[C@@]5(C)CC[C@H](OC(=O)CCC(=O)O)C(C)(C)[C@@H]5CC[C@]43C)[C@@H]12`, in the data set with H9 [1], the pEC50 is 5.42. In addition, the selectivity ratio in data set [2] turned out to be 9.3. Moreover, the pIC50 in the data set on H9 [3] was 4.45.

In turn, `C=C(C)[C@@H]1CC[C@]2(CNC(=O)CC3(CC(=O)O)CCCC3)CC[C@]3(C)[C@H](CC[C@@H]4[C@@]5(C)CC[C@H](NC(=O)CC6(CC(=O)O)CCCC6)C(C)(C)[C@@H]5CC[C@]43C)[C@@H]12` had a pEC50 with H9 [1] of 5.32. Besides, the selectivity ratio in data set [2] came out at 3.1. In the data set with H9 [3], this compound showed a pIC50 of 4.82.

The compound `C=C(C)[C@@H]1CC[C@]2(/C=N/OC(=O)CC(C)(C)CC(=O)O)CC[C@]3(C)[C@H](CC[C@@H]4[C@@]5(C)CC/C(=N\OC(=O)CC(C)(C)CC(=O)O)C(C)(C)[C@@H]5CC[C@]43C)[C@@H]12` showed a pEC50 with H9 [1] of 5.34. Also, the selectivity ratio in data set [2] came to 3.4. The same compound gave a pIC50 with H9 [3] of 4.81.

In the data set with H9 [1], `CC(CC(=O)O)CC(=O)OC[C@]12CC[C@@H](C(C)C)[C@@H]1[C@H]1CC[C@@H]3[C@@]4(C)CC[C@H](OC(=O)CC(C)CC(=O)O)C(C)(C)[C@@H]4CC[C@@]3(C)[C@]1(C)CC2` (some centres not stated) showed a pEC50 of 7.23. For the same compound, the selectivity ratio in data set [2] is 325. In addition, the pIC50 in the data set on H9 [3] was 4.72.

In the data set on H9 [1], `C=C(C)[C@@H]1CC[C@]2(COC(=O)CCCC(=O)O)CC[C@]3(C)[C@H](CC[C@@H]4[C@@]5(C)CC[C@H](OC(=O)CCCC(=O)O)C(C)(C)[C@@H]5CC[C@]43C)[C@@H]12` had a pEC50 of 5.42. The selectivity ratio in data set [2] came to 6.8. The pIC50 in the data set with H9 [3] is 4.59.

Regarding `C=C(COC(=O)CC(C)(C)CC(=O)O)[C@@H]1CC[C@]2(COC(=O)CC(C)(C)CC(=O)O)CC[C@]3(C)[C@H](CC[C@@H]4[C@@]5(C)CC[C@H](OC(=O)CC(C)(C)CC(=O)O)C(C)(C)[C@@H]5CC[C@]43C)[C@@H]12`, the negative logarithm of the EC50 (pEC50) with H9 [1] was 7.35. The selectivity ratio in data set [2] came to 389. In the data set with H9 [3], the pIC50 is 4.76.

Turning to `C=C(C)[C@@H]1CC[C@]2(COC(=O)CC(C)CC(=O)O)CC[C@]3(C)[C@H](CC[C@@H]4[C@@]5(C)CC[C@H](OC(=O)CC(C)CC(=O)O)C(C)(C)[C@@H]5CC[C@]43C)[C@@H]12` (some centres not stated), the pEC50 in the data set with H9 [1] is 8.41. Also, the selectivity ratio in data set [2] is 5310. The compound also had a pIC50 with H9 [3] of 4.68.

`C=C(C)[C@@H]1CC[C@]2(COC(=O)C34CC5CC(CC(C5)C3)C4)CC[C@]3(C)[C@H](CC[C@@H]4[C@@]5(C)CC[C@H](OC(=O)CC(C)(C)CC(=O)O)C(C)(C)[C@@H]5CC[C@]43C)[C@@H]12` showed a pEC50 with H9 [1] of 5.53. For the same compound, the selectivity ratio in data set [2] was more than 44.8. In addition, the pIC50 with H9 [3] is less than 3.87.

`C=C(C)[C@@H]1CC[C@]2(COC(=O)CC(C)(C)CC(=O)O)CC[C@]3(C)[C@H](CC[C@@H]4[C@@]5(C)CC[C@@H](OC(=O)CC(C)(C)CC(=O)O)C(C)(C)[C@@H]5CC[C@]43C)[C@@H]12`: the pEC50 with H9 [1] is less than 4.86. Moreover, in data set [2], the selectivity ratio is less than 2.4. In the data set with H9 [3], this compound showed a pIC50 of 4.47.

Regarding `CC(C)[C@@H]1CC[C@]2(COC(=O)CCC(=O)O)CC[C@]3(C)[C@H](CC[C@@H]4[C@@]5(C)CC[C@H](OC(=O)CCC(=O)O)C(C)(C)[C@@H]5CC[C@]43C)[C@@H]12`, the pEC50 with H9 [1] was 5.33. Further, the selectivity ratio in data set [2] amounted to 6.2. Moreover, the pIC50 in the data set on H9 [3] was 4.54.

As for `C=C(C)[C@@H]1CC[C@]2(COC(=O)CC(C)(C)CC(=O)O)CC[C@]3(C)[C@H](CC[C@@H]4[C@@]5(C)CCC(=O)C(C)(C)[C@@H]5CC[C@]43C)[C@@H]12`, in data set [2], the selectivity ratio turned out to be 2.9.

Regarding `CC(C)[C@@H]1CC[C@]2(COC(=O)CC(C)(C)CC(=O)O)CC[C@]3(C)[C@H](CC[C@@H]4[C@@]5(C)CC[C@H](OC(=O)CC(C)(C)CC(=O)O)C(C)(C)[C@@H]5CC[C@]43C)[C@@H]12`, the selectivity ratio in data set [2] came to 2250.

In the data set on H9 [1], `C=C(COC(=O)CC1(CC(=O)O)CCCC1)[C@@H]1CC[C@]2(COC(=O)CC3(CC(=O)O)CCCC3)CC[C@]3(C)[C@H](CC[C@@H]4[C@@]5(C)CC[C@H](OC(=O)CC6(CC(=O)O)CCCC6)C(C)(C)[C@@H]5CC[C@]43C)[C@@H]12` showed a pEC50 of 8.27. In addition, the selectivity ratio in data set [2] was determined as 1190. The same compound gave a pIC50 in the data set on H9 [3] of 5.16.

Take `C=C(C)[C@@H]1CC[C@]2(COC(=O)CC3(CC(=O)O)CCCC3)CC[C@]3(C)[C@H](CC[C@@H]4[C@@]5(C)CC[C@H](OC(=O)CC6(CC(=O)O)CCCC6)C(C)(C)[C@@H]5CC[C@]43C)[C@@H]12`: the selectivity ratio in data set [2] turned out to be 267.

Regarding `CCC(C)(CC(=O)O)CC(=O)OC[C@]12CC[C@@H](C(C)C)[C@@H]1[C@H]1CC[C@@H]3[C@@]4(C)CC[C@H](OC(=O)CC(C)(CC)CC(=O)O)C(C)(C)[C@@H]4CC[C@@]3(C)[C@]1(C)CC2` (some centres not stated), in data set [2], the selectivity ratio was 248.

`C=C(C)[C@@H]1CC[C@]2(COC(=O)CC(C)(C)CC(=O)O)CC[C@]3(C)[C@H](CC[C@@H]4[C@@]5(C)CC=CC(C)(C)[C@@H]5CC[C@]43C)[C@@H]12`: in data set [2], the selectivity ratio is 5.2.

Consider `C=C(C)[C@@H]1CC[C@]2(C(=O)O)CC[C@]3(C)[C@H](CC[C@@H]4[C@@]5(C)CC[C@H](OC(=O)COCC(=O)O)C(C)(C)[C@@H]5CC[C@]43C)[C@@H]12`, for which the selectivity ratio in data set [2] came out at 1170.

Turning to `C=C(C)[C@@H]1CC[C@]2(COC(=O)CC(C)(C)CC(=O)O)CC[C@]3(C)[C@H](CC[C@@H]4[C@@]5(C)CC[C@H](O)C(C)(C)[C@@H]5CC[C@]43C)[C@@H]12`, the selectivity ratio in data set [2] was 7.8.

As for `C=C(C)[C@@H]1CC[C@]2(COC(=O)CC(C)(CC)CC(=O)O)CC[C@]3(C)[C@H](CC[C@@H]4[C@@]5(C)CC[C@H](OC(=O)CC(C)(CC)CC(=O)O)C(C)(C)[C@@H]5CC[C@]43C)[C@@H]12` (some centres not stated), in data set [2], the selectivity ratio was found to be 3480.

On to `C=C(C)[C@@H]1CC[C@]2(CO)CC[C@]3(C)[C@H](CC[C@@H]4[C@@]5(C)CC=CC(C)(C)[C@@H]5CC[C@]43C)[C@@H]12`, for which the selectivity ratio in data set [2] worked out at 2.7.

As for `C=C(C)[C@@H]1CC[C@]2(COC(=O)CC(C)(C)CC(=O)O)CC[C@]3(C)[C@H](CC[C@@H]4[C@@]5(C)CC[C@H](OC(=O)CC(C)(C)CC(=O)O)C(C)(C)[C@@H]5CC[C@]43C)[C@@H]12`, the selectivity ratio in data set [2] worked out at 21500.

Consider `CC(C)[C@@H]1CC[C@]2(COC(=O)CC3(CC(=O)O)CCCC3)CC[C@]3(C)[C@H](CC[C@@H]4[C@@]5(C)CC[C@H](OC(=O)CC6(CC(=O)O)CCCC6)C(C)(C)[C@@H]5CC[C@]43C)[C@@H]12`, for which the selectivity ratio in data set [2] stood at 37.

In the case of `C=C(C)[C@@H]1CC[C@]2(COC(=O)CC3(CC(=O)O)CCCC3)CC[C@]3(C)[C@H](CC[C@@H]4[C@@]5(C)CC=CC(C)(C)[C@@H]5CC[C@]43C)[C@@H]12`, the pEC50 in the data set on H9 [1] was 5.07. Moreover, the selectivity ratio in data set [2] is 4.3. In the data set with H9 [3], this compound had a pIC50 of 4.44.

In the data set with H9 [1], `C=C(COC(C)=O)[C@@H]1CC[C@]2(COC(C)=O)CC[C@]3(C)[C@H](CC[C@@H]4[C@@]5(C)CC[C@H](OC(C)=O)C(C)(C)[C@@H]5CC[C@]43C)[C@@H]12` showed a pEC50 of 4.99. Moreover, the selectivity ratio in data set [2] was 2.5. This compound also had a pIC50 in the data set with H9 [3] of 4.60.

With `C=C(C)[C@@H]1CC[C@]2(CNC(=O)CC(C)(C)CC(=O)O)CC[C@]3(C)[C@H](CC[C@@H]4[C@@]5(C)CC[C@H](NC(=O)CC(C)(C)CC(=O)O)C(C)(C)[C@@H]5CC[C@]43C)[C@@H]12`, in the data set with H9 [1], the pEC50 was 6.24. Further, the selectivity ratio in data set [2] came out at 36.6. In the data set on H9 [3], this compound had a pIC50 of 4.69.

Turning to `C=C(C)[C@@H]1CC[C@]2(COC(=O)CC3(CC(=O)O)CCCC3)CC[C@]3(C)[C@H](CC[C@@H]4[C@@]5(C)CCC(=O)C(C)(C)[C@@H]5CC[C@]43C)[C@@H]12`, the pEC50 in the data set on H9 [1] was 5.37. Moreover, the selectivity ratio in data set [2] came to 3. In the data set with H9 [3], the pIC50 is 4.89.

Turning to `C=C(C)[C@@H]1CC[C@]2(C(=O)O)CC[C@]3(C)[C@H](CC[C@@H]4[C@@]5(C)CC[C@H](OC(=O)C(C)(C)CC(=O)O)C(C)(C)[C@@H]5CC[C@]43C)[C@@H]12`, the selectivity ratio in data set [2] is 5.9.

Consider `C=C(C)[C@@H]1CC[C@]2(CO)CC[C@]3(C)[C@H](CC[C@@H]4[C@@]5(C)CC[C@@H](O)C(C)(C)[C@@H]5CC[C@]43C)[C@@H]12` [3-EPI-BETULIN], for which the pEC50 in the data set on H9 [1] is 5.44. Besides, in data set [2], the selectivity ratio was 3.4. The same compound showed a pIC50 with H9 [3] of 4.91.

`C=C(C)[C@@H]1CC[C@]2(CO)CC[C@]3(C)[C@H](CC[C@@H]4[C@@]5(C)CC[C@H](O)C(C)(C)[C@@H]5CC[C@]43C)[C@@H]12` [BETULIN]: in data set [2], the selectivity ratio is 1.9.
